# Results reported in article PMC7616937 (Chemical communications (Cambridge, England), 2019).
# Peptide text beside a SMILES is read from it.
# Tests used:
# [1] = Kinetics of fibrillation by Thioflavin T; type: physicochemical; settings: Fig. 3g
# In short: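 Peptide fibrillation was tracked by Thioflavin T fluorescence, either with peptide alone or with lipid vesicles mimicking mammalian plasma membranes. The vesicles were made of 1,2-dioleoyl-sn-glycero-3-phosphocholine (DOPC), cholesterol and sphingomyelin.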
# [2] = Kinetics of fiber formation by TEM imaging; type: physicochemical; settings: Fig. 2a, b
# neuronal dysfunction = settings: observation from the literature, no reference printed at b17; compare b4, ref 7a; cited from earlier work
"ThT fluorescence during kinetic measurement ([1]; peptide only, without lipid vesicles, followed for 96 hours)",effect of addition of lipid vesicles on ThT fluorescence / fibrillation ([1]; with DOPC/Chol/Sph lipid vesicles),Compound,time to mature fibers / completion of self-assembly [2],toxicity (neuronal dysfunction)
dramatic increase in fluorescence,inhibition of the fibrillation process,"CC(=O)N[C@@H](CCCCN)C(=O)N[C@@H](CC(C)C)C(=O)N[C@H](C(=O)N[C@@H](Cc1ccccc1)C(=O)N[C@@H](Cc1ccccc1)C(=O)N[C@@H](C)C(=O)N[C@@H](CCC(=O)O)C(N)=O)C(C)C [Aβ(16-22), Ac-KLVFFAE-NH2] (Ac-KLVFFAE-NH2)",four to seven days,
,,Aβ(1-42): full length Aβ peptide,,high toxicity
